Laboratory results from ChEMBL document CHEMBL2311431, “Synthesis and biological evaluation of some 5-arylidene-2-(1,3-thiazol-2-ylimino)-1,3-thiazolidin-4-ones as dual anti-inflammatory/antimicrobial agents” (Bioorg Med Chem, 2013).
≈ marks a conversion by molar mass, not a printed value.

Columns and labels:
Mus musculus [1] = test: Acute toxicity in AKR mouse up to 0.5 mmol/kg, ip; type: organism-based; settings: in vivo
Mus musculus [2] = test: Antiinflammatory activity in AKR mouse assessed as inhibition of carrageenan-induced paw edema at 0.01 mmol/kg, ip measured after 3.5 hrs of carrageenan-challenge; type: functional
How it was run: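 AKR mice of both sexes (pregnant females excluded), 6-10 per group, fasted during the experiment. Edema induced by intradermal 0.05 mL of 2% carrageenin into the right hind paw. Compound given at 0.01 mmol/kg ip, suspended in water with Tween-80, at the same time as carrageenin.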

[3] = target: T1, Prostaglandin G/H synthase 1 (Ovis aries) (UniProt P05979); test: (§1) Inhibition of ovine COX1 assessed as inhibition of PGF2a production by enzyme immunoassay; parameters: concentration or dose not given beside the values; settings: concentration not given here
T1 sequence (whole entry): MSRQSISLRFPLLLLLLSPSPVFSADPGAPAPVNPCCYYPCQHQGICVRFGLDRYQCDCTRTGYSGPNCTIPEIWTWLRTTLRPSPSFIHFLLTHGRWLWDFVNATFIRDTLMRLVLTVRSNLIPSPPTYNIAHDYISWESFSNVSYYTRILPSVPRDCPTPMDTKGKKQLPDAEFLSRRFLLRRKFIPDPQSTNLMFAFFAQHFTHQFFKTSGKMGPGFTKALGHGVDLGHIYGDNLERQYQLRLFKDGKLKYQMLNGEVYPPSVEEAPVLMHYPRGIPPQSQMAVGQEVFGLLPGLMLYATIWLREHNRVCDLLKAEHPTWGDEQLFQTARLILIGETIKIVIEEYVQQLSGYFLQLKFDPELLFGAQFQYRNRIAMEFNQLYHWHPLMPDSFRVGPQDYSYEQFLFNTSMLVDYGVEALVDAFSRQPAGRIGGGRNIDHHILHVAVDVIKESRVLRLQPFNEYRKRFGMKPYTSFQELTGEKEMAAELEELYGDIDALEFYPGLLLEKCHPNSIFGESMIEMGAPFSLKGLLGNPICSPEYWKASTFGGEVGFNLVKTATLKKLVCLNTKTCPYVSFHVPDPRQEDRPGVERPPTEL
How it was run: (§2)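 Ovine COX-1 from a commercial screening kit, tested with 0.1 µM arachidonic acid, which is below the saturating level. COX-derived PGH2 is reduced by SnCl2 to PGF2a, quantified by enzyme immunoassay with a broad prostaglandin antibody. At least triplicate.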

[4] = (§3) Inhibition of soybean lipoxygenase assessed as inhibition of sodium linolate conversion to 13-hydroperoxylinoleic acid after 4 mins by spectrophotometry; parameters: species or system Glycine max; settings: read-out: IC50
Glycine max = test: as §3
Aspergillus niger [5] = test: Fungicidal activity against Aspergillus niger ATCC 6275 after 72 hrs by serial subcultivation method; type: functional; settings: ATCC 6275, 72 h
Aspergillus niger [6] = test: Antifungal activity against Aspergillus niger ATCC 6275 after 72 hrs by serial dilution technique; type: functional; settings: ATCC 6275, 72 h
How it was run: (§4)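 Serial dilution in malt broth; compounds from 1 mg/ml stocks in 5% DMSO; 72 h at 28 °C. MIC is the lowest concentration with no visible growth under a binocular microscope. Run in duplicate, repeated three times.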

Aspergillus fumigatus [7] = test: Fungicidal activity against Aspergillus fumigatus after 72 hrs by serial subcultivation method; type: functional
Aspergillus flavus [8] = test: Fungicidal activity against Aspergillus flavus ATCC 9643 after 72 hrs by serial subcultivation method; type: functional; settings: ATCC 9643, 72 h
Trichoderma viride [9] = test: Fungicidal activity against Trichoderma viride IAM 5061 after 72 hrs by serial subcultivation method; type: functional; settings: IAM 5061, 72 h
Penicillium ochrochloron [10] = test: Fungicidal activity against Penicillium ochrochloron ATCC 9112 after 72 hrs by serial subcultivation method; type: functional; settings: ATCC 9112, 72 h
Aspergillus flavus [11] = test: Antifungal activity against Aspergillus flavus ATCC 9643 after 72 hrs by serial dilution technique; type: functional; settings: ATCC 9643, 72 h; how it was run: as §4
Talaromyces funiculosus [12] = test: Fungicidal activity against Penicillium funiculosum ATCC 36839 after 72 hrs by serial subcultivation method; type: functional; settings: ATCC 36839, 72 h
Aspergillus fumigatus [13] = test: Antifungal activity against Aspergillus fumigatus after 72 hrs by serial dilution technique; type: functional; how it was run: as §4
Trichoderma viride [14] = test: Antifungal activity against Trichoderma viride IAM 5061 after 72 hrs by serial dilution technique; type: functional; settings: IAM 5061, 72 h; how it was run: as §4
Penicillium ochrochloron [15] = test: Antifungal activity against Penicillium ochrochloron ATCC 9112 after 72 hrs by serial dilution technique; type: functional; settings: ATCC 9112, 72 h; how it was run: as §4
Talaromyces funiculosus [16] = test: Antifungal activity against Penicillium funiculosum ATCC 36839 after 72 hrs by serial dilution technique; type: functional; settings: ATCC 36839, 72 h; how it was run: as §4
Escherichia coli [17] = test: Bactericidal activity against Escherichia coli ATCC 35210 after 72 hrs by serial subcultivation method; type: functional; settings: ATCC 35210, 72 h
Pseudomonas aeruginosa [18] = test: Bactericidal activity against Pseudomonas aeruginosa ATCC 27853 after 72 hrs by serial subcultivation method; type: functional; settings: ATCC 27853, 72 h
Listeria monocytogenes [19] = test: Bactericidal activity against Listeria monocytogenes NCTC 7973 after 72 hrs by serial subcultivation method; type: functional; settings: NCTC 7973, 72 h
Bacillus cereus [20] = test: Bactericidal activity against Bacillus cereus clinical isolate after 72 hrs by serial subcultivation method; type: functional
Micrococcus flavus [21] = test: Bactericidal activity against Micrococcus flavus ATCC 10240 after 72 hrs by serial subcultivation method; type: functional; settings: ATCC 10240, 72 h
Staphylococcus aureus [22] = test: Bactericidal activity against Staphylococcus aureus ATCC 6538 after 72 hrs by serial subcultivation method; type: functional; settings: ATCC 6538, 72 h
Escherichia coli [23] = test: Antibacterial activity against Escherichia coli ATCC 35210 after 24 hr by microdilution test; type: functional; settings: ATCC 35210, 24 h
How it was run: (§5)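 Broth microdilution in LB medium, about 1.0×10^4 cfu per well; compounds from 1 mg/ml stocks in 5% DMSO. Incubated 24 h. MIC is the lowest concentration with no visible growth under a binocular microscope. Run in duplicate, repeated three times.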

Listeria monocytogenes [24] = test: Antibacterial activity against Listeria monocytogenes NCTC 7973 after 24 hr by microdilution test; type: functional; settings: NCTC 7973, 24 h; how it was run: as §5
Pseudomonas aeruginosa [25] = test: Antibacterial activity against Pseudomonas aeruginosa ATCC 27853 after 24 hr by microdilution test; type: functional; settings: ATCC 27853, 24 h; how it was run: as §5
Micrococcus flavus [26] = test: Antibacterial activity against Micrococcus flavus ATCC 10240 after 24 hr by microdilution test; type: functional; settings: ATCC 10240, 24 h; how it was run: as §5
Bacillus cereus [27] = test: Antibacterial activity against Bacillus cereus clinical isolate after 24 hr by microdilution test; type: functional; how it was run: as §5
Staphylococcus aureus [28] = test: Antibacterial activity against Staphylococcus aureus ATCC 6538 after 24 hr by microdilution test; type: functional; settings: ATCC 6538, 24 h; how it was run: as §5
[29] = target: T2, Prostaglandin G/H synthase 1 (Ovis aries, UniProt P05979); test: as §1; how it was run: as §2
T2 sequence (P05979 whole entry): T1 sequence (whole entry)

Row | Compound | Activity (Mus musculus [1]) | inhibition in vivo at 10 µmol/kg (Mus musculus [2]) [%] | inhibition [3] [%] | IC50 [4] [µM] | inhibition (Glycine max) [%] | MFC (Aspergillus niger [5]) [µM] | MIC (Aspergillus niger [6]) [µM] | MFC (Aspergillus fumigatus [7]) [µM] | MFC (Aspergillus flavus [8]) [µM] | MFC (Trichoderma viride [9]) [µM] | MFC (Penicillium ochrochloron [10]) [µM] | MIC (Aspergillus flavus [11]) [µM] | MFC (Talaromyces funiculosus [12]) [µM] | MIC (Aspergillus fumigatus [13]) [µM] | MIC (Trichoderma viride [14]) [µM] | MIC (Penicillium ochrochloron [15]) [µM] | MIC (Talaromyces funiculosus [16]) [µM] | MBC (Escherichia coli [17]) [µM] | MBC (Pseudomonas aeruginosa [18]) [µM] | MBC (Listeria monocytogenes [19]) [µM] | further results
1 | O=C1N/C(=N\c2nccs2)S/C1=C\c1cccc(Br)c1 | Non-toxic | 42.7 | 2 | > 150 | 34 | 25.6 (≈ 9.38 µg/mL) | 18 (≈ 6.59 µg/mL) | 25.6 (≈ 9.38 µg/mL) | 25.6 (≈ 9.38 µg/mL) | 22 (≈ 8.06 µg/mL) | 22 (≈ 8.06 µg/mL) | 22 (≈ 8.06 µg/mL) | 22 (≈ 8.06 µg/mL) | 18 (≈ 6.59 µg/mL) | 18 (≈ 6.59 µg/mL) | 18 (≈ 6.59 µg/mL) | 18 (≈ 6.59 µg/mL) | 25.6 (≈ 9.38 µg/mL) | 25.6 (≈ 9.38 µg/mL) | 18.3 (≈ 6.7 µg/mL) | MBC (Bacillus cereus [20]): 29.2 µM (≈ 10.7 µg/mL); MBC (Micrococcus flavus [21]): 25.6 µM (≈ 9.38 µg/mL); MBC (Staphylococcus aureus [22]): 14.4 µM (≈ 5.27 µg/mL); MIC (Escherichia coli [23]): 14.6 µM (≈ 5.35 µg/mL); MIC (Listeria monocytogenes [24]): 14.4 µM (≈ 5.27 µg/mL); MIC (Pseudomonas aeruginosa [25]): 14.6 µM (≈ 5.35 µg/mL); MIC (Micrococcus flavus [26]): 18.3 µM (≈ 6.7 µg/mL); MIC (Bacillus cereus [27]): 25.6 µM (≈ 9.38 µg/mL); MIC (Staphylococcus aureus [28]): 7.3 µM (≈ 2.67 µg/mL)
2 | O=C1N/C(=N\c2nccs2)S/C1=C\c1ccc(F)cc1 | Non-toxic | 65.6 | 44 | > 150 | 35 | 65.4 (≈ 20 µg/mL) | 32.7 (≈ 9.99 µg/mL) | 65.4 (≈ 20 µg/mL) | 81.9 (≈ 25 µg/mL) | 65.4 (≈ 20 µg/mL) | 65.4 (≈ 20 µg/mL) | 65.4 (≈ 20 µg/mL) | 65.4 (≈ 20 µg/mL) | 49.1 (≈ 15 µg/mL) | 32.7 (≈ 9.99 µg/mL) | 32.7 (≈ 9.99 µg/mL) | 32.7 (≈ 9.99 µg/mL) | 65.4 (≈ 20 µg/mL) | 65.4 (≈ 20 µg/mL) | 98.2 (≈ 30 µg/mL) | MBC (Bacillus cereus [20]): 32.7 µM (≈ 9.99 µg/mL); MBC (Micrococcus flavus [21]): 81.9 µM (≈ 25 µg/mL); MBC (Staphylococcus aureus [22]): 65.4 µM (≈ 20 µg/mL); MIC (Escherichia coli [23]): 32.7 µM (≈ 9.99 µg/mL); MIC (Listeria monocytogenes [24]): 81.9 µM (≈ 25 µg/mL); MIC (Pseudomonas aeruginosa [25]): 32.7 µM (≈ 9.99 µg/mL); MIC (Micrococcus flavus [26]): 65.4 µM (≈ 20 µg/mL); MIC (Bacillus cereus [27]): 24.6 µM (≈ 7.51 µg/mL); MIC (Staphylococcus aureus [28]): 32.7 µM (≈ 9.99 µg/mL)
3 | O=C1N/C(=N\c2nccs2)S/C1=C\c1cccc(F)c1 | Non-toxic | 56.6 | 42 | 90 | 72 | 65.4 (≈ 20 µg/mL) | 32.7 (≈ 9.99 µg/mL) | 49.1 (≈ 15 µg/mL) | 65.4 (≈ 20 µg/mL) | 65.4 (≈ 20 µg/mL) | 65.4 (≈ 20 µg/mL) | 32.7 (≈ 9.99 µg/mL) | 65.4 (≈ 20 µg/mL) | 32.7 (≈ 9.99 µg/mL) | 32.7 (≈ 9.99 µg/mL) | 32.7 (≈ 9.99 µg/mL) | 32.7 (≈ 9.99 µg/mL) | 65.4 (≈ 20 µg/mL) | 32.7 (≈ 9.99 µg/mL) | 98.2 (≈ 30 µg/mL) | MBC (Bacillus cereus [20]): 32.7 µM (≈ 9.99 µg/mL); MBC (Micrococcus flavus [21]): 81.9 µM (≈ 25 µg/mL); MBC (Staphylococcus aureus [22]): 65.4 µM (≈ 20 µg/mL); MIC (Escherichia coli [23]): 32.7 µM (≈ 9.99 µg/mL); MIC (Listeria monocytogenes [24]): 81.9 µM (≈ 25 µg/mL); MIC (Pseudomonas aeruginosa [25]): 24.6 µM (≈ 7.51 µg/mL); MIC (Micrococcus flavus [26]): 65.4 µM (≈ 20 µg/mL); MIC (Bacillus cereus [27]): 24.6 µM (≈ 7.51 µg/mL); MIC (Staphylococcus aureus [28]): 32.7 µM (≈ 9.99 µg/mL)
4 | O=C1N/C(=N\c2nccs2)S/C1=C\c1cccc(O)c1 | Non-toxic | 33.7 | 98 | > 150 | 35 | – | – | – | – | – | – | – | – | – | – | – | – | – | – | – | IC50 [29]: 16 µM
